Results from ChEMBL document CHEMBL1132569.

Key:
[1] = target: T1, Muscarinic acetylcholine receptor M5 (Homo sapiens) (UniProt P08912); assay: Binding affinity at the NMS liganded human muscarinic acetylcholine receptor M5 was estimated as log affinity (log1/M)
T1 sequence (whole entry): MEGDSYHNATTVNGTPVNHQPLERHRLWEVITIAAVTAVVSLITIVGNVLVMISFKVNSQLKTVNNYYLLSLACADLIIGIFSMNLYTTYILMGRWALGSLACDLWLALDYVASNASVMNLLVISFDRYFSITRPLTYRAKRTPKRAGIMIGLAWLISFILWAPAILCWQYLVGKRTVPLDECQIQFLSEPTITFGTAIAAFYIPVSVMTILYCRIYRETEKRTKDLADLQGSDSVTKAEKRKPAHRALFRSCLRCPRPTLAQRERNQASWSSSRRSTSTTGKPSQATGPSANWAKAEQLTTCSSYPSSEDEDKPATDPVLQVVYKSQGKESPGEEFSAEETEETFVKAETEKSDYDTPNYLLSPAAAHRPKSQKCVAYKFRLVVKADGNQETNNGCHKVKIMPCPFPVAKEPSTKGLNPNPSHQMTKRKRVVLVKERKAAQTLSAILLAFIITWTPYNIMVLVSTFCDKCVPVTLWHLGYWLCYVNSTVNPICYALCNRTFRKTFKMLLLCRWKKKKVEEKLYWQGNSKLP
In short: (§1)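 Equilibrium runs were ≥2 h with 2 × 10⁻⁴ M GTP and 0.1–0.7 nM ³H-NMS. Nonspecific binding was defined with 10⁻⁶ M QNB, and bound ligand was filtered and counted. Log affinities came from semiquantitative plus off-rate, quantitative equilibrium, or nonequilibrium assays, fitted by nonlinear least squares to the allosteric ternary complex model.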

[2] = target: T2, Muscarinic acetylcholine receptor M2 (Homo sapiens) (UniProt P08172); assay: Binding affinity at the unliganded human muscarinic acetylcholine receptor M2 was estimated as log affinity (log1/M); in short: as §1
T2 sequence (whole entry): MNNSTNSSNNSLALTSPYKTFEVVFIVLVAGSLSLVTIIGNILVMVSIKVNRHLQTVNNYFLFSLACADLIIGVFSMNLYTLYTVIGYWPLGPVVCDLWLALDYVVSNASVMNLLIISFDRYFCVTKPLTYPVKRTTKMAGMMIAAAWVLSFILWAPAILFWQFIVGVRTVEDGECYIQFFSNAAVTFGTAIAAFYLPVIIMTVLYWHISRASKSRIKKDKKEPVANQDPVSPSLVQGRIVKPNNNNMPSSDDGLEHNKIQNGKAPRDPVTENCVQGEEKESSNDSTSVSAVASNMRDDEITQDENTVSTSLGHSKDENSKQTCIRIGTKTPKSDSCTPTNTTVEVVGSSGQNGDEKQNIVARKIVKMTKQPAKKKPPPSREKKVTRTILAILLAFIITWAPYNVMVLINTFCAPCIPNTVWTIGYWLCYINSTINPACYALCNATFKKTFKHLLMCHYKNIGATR

[3] = target: T1, Muscarinic acetylcholine receptor M5 (Homo sapiens); assay: Binding affinity at the unliganded Muscarinic acetylcholine receptor M5 was estimated as log affinity (log1/M); in short: as §1
[4] = target: T3, Muscarinic acetylcholine receptor M1 (Homo sapiens) (UniProt P11229); assay: Binding affinity at the unliganded human muscarinic acetylcholine receptor M1 was estimated as log affinity (log1/M); in short: as §1
T3 sequence (whole entry): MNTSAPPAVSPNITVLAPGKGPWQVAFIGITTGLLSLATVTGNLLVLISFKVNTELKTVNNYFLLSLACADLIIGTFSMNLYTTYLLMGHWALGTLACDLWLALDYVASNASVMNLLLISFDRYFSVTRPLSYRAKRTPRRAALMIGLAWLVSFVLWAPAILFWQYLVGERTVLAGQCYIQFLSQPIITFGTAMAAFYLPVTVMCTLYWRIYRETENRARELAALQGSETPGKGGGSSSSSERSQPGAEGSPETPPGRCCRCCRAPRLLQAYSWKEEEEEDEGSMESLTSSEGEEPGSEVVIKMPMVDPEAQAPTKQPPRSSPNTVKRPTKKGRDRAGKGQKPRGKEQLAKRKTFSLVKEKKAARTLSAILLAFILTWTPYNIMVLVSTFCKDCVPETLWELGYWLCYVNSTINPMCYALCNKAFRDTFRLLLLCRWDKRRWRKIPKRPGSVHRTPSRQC

[5] = target: Muscarinic acetylcholine receptor M3 (Homo sapiens) (UniProt P20309); assay: Binding affinity at the NMS liganded human muscarinic acetylcholine receptor M3 was estimated as log affinity (log1/M); in short: as §1
[6] = target: T2, Muscarinic acetylcholine receptor M2 (Homo sapiens); assay: Cooperativity with NMS at human muscarinic acetylcholine receptor M2
In short: (§2)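 Equilibrium ³H-NMS binding in CHO membranes expressing human m1–m5 receptors was measured with and without ACh, alone and with three agent concentrations. Data were converted to affinity ratios, meaning apparent primary-ligand affinity with agent divided by affinity without it.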

[7] = target: Muscarinic acetylcholine receptor M3 (Homo sapiens) (UniProt P20309); assay: Cooperativity with NMS at human muscarinic acetylcholine receptor M3; in short: as §2
[8] = target: Muscarinic acetylcholine receptor M3 (Homo sapiens) (UniProt P20309); assay: Cooperativity with acetylcholine at human muscarinic acetylcholine receptor M3; in short: as §2
[9] = target: T4, Muscarinic acetylcholine receptor M4 (Homo sapiens) (UniProt P08173); assay: Binding affinity at the NMS liganded human muscarinic acetylcholine receptor M4 was estimated as log affinity (log1/M); in short: as §1
T4 sequence (whole entry): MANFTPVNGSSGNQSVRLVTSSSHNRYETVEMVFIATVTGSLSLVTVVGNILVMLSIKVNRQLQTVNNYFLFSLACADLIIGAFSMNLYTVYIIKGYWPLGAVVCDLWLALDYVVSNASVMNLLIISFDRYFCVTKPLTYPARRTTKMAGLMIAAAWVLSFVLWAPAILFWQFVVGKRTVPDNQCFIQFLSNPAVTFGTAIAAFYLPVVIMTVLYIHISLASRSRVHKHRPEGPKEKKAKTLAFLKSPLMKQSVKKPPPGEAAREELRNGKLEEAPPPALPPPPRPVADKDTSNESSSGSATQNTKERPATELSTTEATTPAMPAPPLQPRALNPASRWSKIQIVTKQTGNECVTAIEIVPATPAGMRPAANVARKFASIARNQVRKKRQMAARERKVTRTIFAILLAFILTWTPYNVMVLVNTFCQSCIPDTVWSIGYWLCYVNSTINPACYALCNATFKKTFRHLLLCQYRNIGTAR

[10] = target: T4, Muscarinic acetylcholine receptor M4 (Homo sapiens); assay: Cooperativity with acetylcholine at human muscarinic acetylcholine receptor M4; in short: as §2
[11] = target: T1, Muscarinic acetylcholine receptor M5 (Homo sapiens); assay: Cooperativity with NMS at Muscarinic acetylcholine receptor M5; in short: as §2
[12] = target: T3, Muscarinic acetylcholine receptor M1 (Homo sapiens); assay: Binding affinity at the NMS liganded human muscarinic acetylcholine receptor M1 was estimated as log affinity (log1/M); in short: as §1
[13] = target: T4, Muscarinic acetylcholine receptor M4 (Homo sapiens); assay: Binding affinity at the unliganded human muscarinic acetylcholine receptor M4 was estimated as log affinity (log1/M); in short: as §1
[14] = target: T2, Muscarinic acetylcholine receptor M2 (Homo sapiens); assay: Binding affinity at the NMS liganded human muscarinic acetylcholine receptor M2 was estimated as log affinity (log1/M); in short: as §1
[15] = target: T1, Muscarinic acetylcholine receptor M5 (Homo sapiens); assay: Cooperativity with acetylcholine at Muscarinic acetylcholine receptor M5; in short: as §2
[16] = target: T2, Muscarinic acetylcholine receptor M2 (Homo sapiens); assay: Cooperativity with acetylcholine at human muscarinic acetylcholine receptor M2; in short: as §2
[17] = target: Muscarinic acetylcholine receptor M3 (Homo sapiens) (UniProt P20309); assay: Binding affinity at the unliganded human muscarinic acetylcholine receptor M3 was estimated as log affinity (log1/M); in short: as §1
[18] = target: T3, Muscarinic acetylcholine receptor M1 (Homo sapiens); assay: Cooperativity with NMS at human muscarinic acetylcholine receptor M1; in short: as §2
[19] = target: T3, Muscarinic acetylcholine receptor M1 (Homo sapiens); assay: Cooperativity with acetylcholine at human muscarinic acetylcholine receptor M1; in short: as §2
[20] = target: T4, Muscarinic acetylcholine receptor M4 (Homo sapiens); assay: Cooperativity with NMS at human muscarinic acetylcholine receptor M4; in short: as §2

Chain of Muscarinic acetylcholine receptor M3 (Homo sapiens) (P20309 whole entry, looked up): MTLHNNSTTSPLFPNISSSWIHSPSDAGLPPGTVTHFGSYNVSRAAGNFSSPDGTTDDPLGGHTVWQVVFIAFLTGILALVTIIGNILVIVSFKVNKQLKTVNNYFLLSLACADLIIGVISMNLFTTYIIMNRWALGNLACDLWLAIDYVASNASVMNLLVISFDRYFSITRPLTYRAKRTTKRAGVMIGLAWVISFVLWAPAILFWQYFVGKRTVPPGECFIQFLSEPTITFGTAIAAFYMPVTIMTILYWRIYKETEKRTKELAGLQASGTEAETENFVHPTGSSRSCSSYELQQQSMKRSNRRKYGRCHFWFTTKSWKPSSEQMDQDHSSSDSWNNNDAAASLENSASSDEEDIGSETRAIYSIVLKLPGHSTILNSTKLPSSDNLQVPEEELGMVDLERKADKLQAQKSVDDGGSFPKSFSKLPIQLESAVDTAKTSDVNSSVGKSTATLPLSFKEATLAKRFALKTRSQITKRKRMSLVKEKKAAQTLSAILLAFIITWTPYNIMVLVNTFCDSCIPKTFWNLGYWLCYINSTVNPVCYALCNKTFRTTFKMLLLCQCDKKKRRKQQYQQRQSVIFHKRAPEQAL

Row | SMILES | Affinity [1] | Affinity [2] | Affinity [3] | Affinity [4] | Affinity [5] | Cooperativity [6] | Cooperativity [7] | Cooperativity [8] | Affinity [9] | Cooperativity [10] | Cooperativity [11] | Affinity [12] | Affinity [13] | Affinity [14] | Cooperativity [15] | Cooperativity [16] | Affinity [17] | Cooperativity [18] | Cooperativity [19] | Cooperativity [20]
1 | COc1cc2c(cc1OC)[C@@]13CC[N+]4(Cc5ccccc5)CC5=CCO[C@H]6CC(=O)N2[C@H]1[C@H]6[C@H]5C[C@@H]34 (stereo not given in full) | 3.7 | 4.6 | 3.7 | < 4.6 | 3.8 | > 2 | 0.8 | 2 | 4.5 | 0.8 | 1.19 | 4.4 | 4.5 | 4.8 | 0.8 | 0.8 | > 4 | 0.8 | 0.8 | 1.19
2 | COc1cc2c(cc1OC)[C@@]13CC[N+]4(C)CC5=CCO[C@H]6CC(=O)N2[C@H]1[C@H]6[C@H]5C[C@@H]34 (stereo not given in full) | 2.9 | 4 | 3.3 | 4 | 3.6 | > 2 | 1.19 | 2 | 4.4 | 0.8 | 0.8 | 4 | 4.3 | 4.5 | < 0.2 | 0.8 | 3.5 | 1.19 | 0.8 | 1.19
3 | COc1cc2c(cc1OC)[C@@]13CC[N+]4([O-])CC5=CCO[C@H]6CC(=O)N2[C@H]1[C@H]6[C@H]5C[C@@H]34 (stereo not given in full) | 2.7 | 2.7 | 2.5 | 3.4 | 2.8 | > 2 | 1.19 | > 2 | 3.7 | 2 | 2 | 3.6 | 3.7 | 3.3 | 0.8 | 0.8 | 2.8 | 2 | 1.19 | 1.19
